Article PMC3304101 (Journal of Medicinal Chemistry, 2010)
Counter-ions that a name gives are not always drawn. Like-named read-outs stand apart in the source and are kept apart here. One block for each molecule: values may come before it.

Tests used:
HeLa/hPEPT1 cells = assay: Direct uptake in HeLa/hPEPT1 cells; assay type: cell-based, human; settings: for remaining in donor solution after 1 h: direct uptake study, HeLa/hPEPT1 and normal HeLa cells
Method in brief: (§1)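 HeLa cells grown 5 days in 12-well plates; the hPEPT1 set was infected with hPEPT1 adenovirus 3 days before, and uninfected HeLa served as control. After a wash and 15 min preincubation in uptake buffer (pH 6.0, MES) at 37 °C, cells took 1 mM test compound for 60 min at 37 °C. Then washed ice-cold, sonicated, TFA-precipitated (7% final), HPLC; protein measured by DC assay; triplicate.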

HeLa cell homogenates = assay: Hydrolysis in HeLa cell homogenates; assay type: in vitro ADME; settings: 500 μg/mL protein, 37 °C; * no area decrease detected in HPLC after 2 h
Caco-2 cell homogenates = assay: Hydrolysis in Caco-2 cell homogenates; assay type: in vitro ADME; settings: 500 μg/mL protein, 37 °C; * no area decrease detected in HPLC after 2 h
[1] = Hydrolysis in pH 6.0 uptake buffer; assay type: physicochemical; settings: 37 °C, * no area decrease detected in HPLC after 2 h, ** less than 5% decrease after 2 h
[2] = Hydrolysis in pH 7.4 phosphate buffer; assay type: physicochemical
Method in brief: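 Test compound (200 mM DMSO stock) in 10 mM phosphate buffer, pH 7.4, at 37 °C. Sampled at 0, 5, 10, 30, 60 and 120 min, quenched in 0.1% TFA, HPLC. Pseudo-first-order k from ln(remaining) vs time; t1/2=0.693/k; triplicate.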

rat jejunum = assay: In situ single-pass rat jejunum perfusion; assay type: in vivo; settings: 0.1 mM, pH 6.5, compared to co-perfused metoprolol; result in words (Figure 3)
Method in brief: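 Male Wistar rats, 250–280 g, fasted 12–18 h, anesthetized i.m. with ketamine-xylazine; ~10 cm jejunal segment cannulated in situ at 37 °C. Perfused at 0.2 mL/min with pH 6.5 MES buffer containing 0.1 mM test compound, 0.4 mg/mL metoprolol and phenol red. Samples every 10 min for 1 h after 1 h steady state; HPLC. […], outlet corrected by phenol red; n=4.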

hPEPT1 = molecular target: T1, hPEPT1 (Homo sapiens, UniProt P46059); assay: [3H]Gly-Sar uptake inhibition in HeLa/hPEPT1 cells; assay type: cell-based
T1 sequence (P46059 1-708): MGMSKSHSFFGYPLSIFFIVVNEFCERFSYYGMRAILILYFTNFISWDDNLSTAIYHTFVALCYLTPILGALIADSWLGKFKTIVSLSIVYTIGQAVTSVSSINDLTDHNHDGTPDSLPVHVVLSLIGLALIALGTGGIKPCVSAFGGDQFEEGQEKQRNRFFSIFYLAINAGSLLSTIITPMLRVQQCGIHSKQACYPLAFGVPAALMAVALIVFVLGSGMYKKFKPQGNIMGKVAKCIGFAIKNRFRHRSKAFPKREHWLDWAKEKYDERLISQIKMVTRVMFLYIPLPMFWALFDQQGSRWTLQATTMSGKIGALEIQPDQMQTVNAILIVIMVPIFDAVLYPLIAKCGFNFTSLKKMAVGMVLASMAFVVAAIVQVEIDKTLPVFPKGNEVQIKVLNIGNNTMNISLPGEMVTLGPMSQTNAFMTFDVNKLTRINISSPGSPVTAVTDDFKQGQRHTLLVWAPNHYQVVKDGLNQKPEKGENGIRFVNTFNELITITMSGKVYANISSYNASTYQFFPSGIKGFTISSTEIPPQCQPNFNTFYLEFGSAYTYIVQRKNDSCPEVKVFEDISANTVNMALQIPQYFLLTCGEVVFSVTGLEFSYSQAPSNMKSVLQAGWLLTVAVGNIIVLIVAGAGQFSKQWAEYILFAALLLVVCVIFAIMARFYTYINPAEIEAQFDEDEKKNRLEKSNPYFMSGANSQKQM
Method in brief: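 HeLa cells infected with hPEPT1 adenovirus 3 days before assay. Incubated 30 min at 37 °C in pH 6.0 MES uptake buffer with 10 μM Gly-Sar (0.1 μM [3H]) plus 0.05–5 mM test compound. Washed three times ice-cold, lysed in 0.1% SDS, scintillation counted. IC50 by nonlinear fitting; n=4.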

Caco-2 monolayers = assay: Caco-2 monolayer permeability study; assay type: in vitro ADME; settings: for Apparent apical-to-basolateral permeability coefficient (Papp): 200 μM, apical pH 6.0, basolateral pH 7.5, result in words (Figure 1)
Method in brief: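 Caco-2 cells grown on collagen-coated 3.0 μm-pore transwell inserts and used 22–23 days post-seeding; TEER checked before and after. After 15 min preincubation at 37 °C, apical MES buffer (pH 6.0) replaced with 200 μM test compound, basolateral HEPES buffer (pH 7.5). Basolateral aliquots taken at set intervals and replaced with fresh buffer; HPLC. Papp=(1/C0A)(dQ/dt), steady-state rate; triplicate.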

[3] = cited from earlier work
HeLa cells = assay: Direct uptake in normal HeLa cells; assay type: cell-based; settings: 1 mM test compound, pH 6.0, 60 min
Method in brief: as §1

[4] = substrate: CC(C)[C@H](N)C(=O)OCc1cccc(NC(=N)N)c1; assay: hVACVase-mediated hydrolysis; assay type: biochemical, human; settings: other: recombinant hVACVase, 50 mM HEPES pH 7.4, 37 °C
[5] = substrate: CC(C)[C@H](N)C(=O)OCCOCn1cnc2c(=O)[nH]c(N)nc21; assay: hVACVase-mediated hydrolysis; assay type: biochemical, human; settings: other: recombinant hVACVase, 50 mM HEPES pH 7.4, 37 °C
[6] = substrate: NC(N)=Nc1cccc(COC(=O)[C@@H](N)Cc2ccccc2)c1; assay: hVACVase-mediated hydrolysis; assay type: biochemical, human; settings: other: recombinant hVACVase, 50 mM HEPES pH 7.4, 37 °C
[7] = substrate: CC[C@H](C)[C@H](N)C(=O)OCc1cccc(N=C(N)N)c1; assay: hVACVase-mediated hydrolysis; assay type: biochemical, human; settings: other: recombinant hVACVase, 50 mM HEPES pH 7.4, 37 °C

Molecule: N=C(N)Nc1cccc(CO)c1 [3-HPG, [3-(hydroxymethyl)phenyl]guanidine]
- remaining in donor solution after 1 h (HeLa/hPEPT1 cells): > 95%
- Half-lives, HeLa cell homogenates (HeLa cell homogenates): stable ^*
- Half-lives, Caco-2 cell homogenates (Caco-2 cell homogenates): stable ^*
- Half-lives, pH 6 buffer [1]: stable ^*
- Half-lives, pH 7.4 buffer ([2]; 10 mM phosphate buffer pH 7.4, 37 °C, * no area decrease detected in HPLC after 2 h): stable ^*
- Effective permeability (Peff), rat jejunum (rat jejunum): very low

Molecule: CC[C@H](C)[C@H](N)C(=O)OCc1ccccc1 [Ile-OBz, L-Isoleucine benzyl ester 4-toluenesulfonate salt]
- IC50 (hPEPT1): 1050 ± 130 µM

Molecule: NC(N)=Nc1cccc(COC(=O)[C@@H](N)Cc2ccccc2)c1 [Phe-3-HPG, L-Phenylalnine [3-[(aminoiminomethyl)amino]phenyl]methyl ester]
- remaining in donor solution after 1 h (HeLa/hPEPT1 cells): > 80%
- Apparent apical-to-basolateral permeability coefficient (Papp) (Caco-2 monolayers): didn’t show significantly different permeability than 3-HPG
- Half-lives, pH 6 buffer [1]: stable ^**

Molecule: CC1CNc2c(cccc2S(=O)(=O)N[C@@H](CCCNC(=N)N)C(=O)N2CC[C@@H](C)C[C@@H]2C(=O)O)C1 (stereo partly drawn) [argatroban]
- oral bioavailability ([3]; in vivo, po): low oral bioavailability

Molecule: CC(C)[C@H](N)C(=O)OCC(CO)OCn1cnc2c(=O)nc(N)[nH]c21 (stereo partly drawn) [valganciclovir]
- oral bioavailability [3]: more than 50%

Molecule: CC(=O)N[C@H]1[C@H]([C@H](O)[C@H](O)CO)OC(C(=O)O)=C[C@@H]1N=C(N)N [zanamivir]
- oral bioavailability ([3]; result in words): low oral bioavailability

Molecule: D-Valine [3-[(aminoiminomethyl)amino]phenyl]methyl ester [D-Val-3-HPG]
- Apparent apical-to-basolateral permeability coefficient (Papp) (Caco-2 monolayers): no transport
- Stability in apical side during Caco-2 permeability study (Caco-2 monolayers; percentage of ester form in donor solution at 120 min): 98.8 ± 0.1%

B1: hVACVase (Homo sapiens) (protein)
chain: SVTSAKVAVNGVQLHYQQTGEGDHAVLLLPGMLGSGETDFGPQLKNLNKKLFTVVAWDPRGYGHSRPPDRDFPADFFERDAKDAVDLMKALKFKKVSLLGWSDGGITALIAAAKYPSYIHKMVIWGANAYVTDEDSMIYEGIRDVSKWSERTRKPLEALYGYDYFARTCEKWVDGIRQFKHLPDGNICRHLLPRVQCPALIVHGEKDPLVPRFHADFIHKHVKGSRLHLMPEGKHNLHLRFADEFNKLAEDFLQ
- Km [4]: 46 ± 5 µM
- Vmax [4]: 321 µmol/min/mg
- kcat [4]: 154 ± 4 s⁻¹
- kcat/Km [4]: 3.37e+06 ± 460000 M⁻¹ s⁻¹
- Km [5]: 68 ± 4 µM
- Vmax [5]: 120 µmol/min/mg
- kcat [5]: 58 ± 1 s⁻¹
- kcat/Km [5]: 850000 ± 66000 M⁻¹ s⁻¹
- Km [6]: 207 ± 16 µM
- Vmax [6]: 718 µmol/min/mg
- kcat [6]: 345 ± 8 s⁻¹
- kcat/Km [6]: 1.66e+06 ± 160000 M⁻¹ s⁻¹
- Km [7]: 9.0 ± 1.2 µM
- Vmax [7]: 30 µmol/min/mg
- kcat [7]: 14 ± 1 s⁻¹
- kcat/Km [7]: 1.58e+06 ± 260000 M⁻¹ s⁻¹

Continued, in another order:

- IC50 (hPEPT1): > 3000 µM
Molecule: N[C@@H](Cc1ccccc1)C(=O)OCc1ccccc1 [Phe-OBz, L-phenylalanine benzyl ester hydrochloride]

- IC50 (hPEPT1): 390 ± 40 µM
Molecule: CC(C)[C@H](N)C(=O)OCc1ccccc1 [Val-OBz, L-valine benzyl ester hydrochloride]

- remaining in donor solution after 1 h (HeLa/hPEPT1 cells): > 95%
- Half-lives, pH 6 buffer [1]: stable ^*
- half-life at 200 µM ([2]; phosphate buffer, pH 7.4): 13.8 ± 0.417 h
Molecule: CC(C)[C@H](N)C(=O)OCCOCn1cnc2c(=O)nc(N)[nH]c21 [valacyclovir]
- hPEPT1/control (HeLa/hPEPT1 cells; ratio of uptake in HeLa/hPEPT1 cells to uptake in normal HeLa cells (fold)): > 25
- uptake, HeLa cells (HeLa cells): < 0.2 nmol/mg in 60 min
- oral bioavailability [3]: more than 50%
